Screening data (PubChem)
Rows were chosen to be rich in hits. Some 1.5% of all compounds tested hit in one or more screens of this group.
Runt-SMMHC FRET – inhibitors of RUNX1 Runt–CBFb-SMMHC binding, primary screen, biochemical, FRET, Cerulean-Runt, Venus-CBFb-SMMHC, uHTS. Cerulean-Runt/Venus-CBFb-SMMHC FRET ratio 530/480, 1 h. inhibition, % at 20 µM. 220,000 tested, 0.74% active. AID 1434, 2008;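 active = mean inhibition across duplicate retests at 20 µM reaching about 50%, limit read from the data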;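 also: 0% = DMSO wells and 100% = wells with excess untagged CBFb-SMMHC; inhibitors lower the FRET ratio by blocking Runt binding to CBFb-SMMHC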
Hck-Nef inh – inhibitors of Nef-activated human Hck kinase, primary screen, biochemical, Z-Lyte FRET, 384-well, Hck-YEEI; AID 463187, 2010; Tyrosine-protein kinase HCK (Homo sapiens), P08631; Recombinant Hck-YEEI plus Nef, Z-Lyte FRET kinase assay; 220,000 tested, 0.68% active; inhibition, % at 20 µM;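 active = Hck-Nef kinase inhibition above about 50%, limit read from the data; inactive = inhibition below that limit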;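 also: 0% = DMSO with Hck plus Nef and 100% = Hck alone without Nef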
Target sequence (P08631 whole entry, looked up): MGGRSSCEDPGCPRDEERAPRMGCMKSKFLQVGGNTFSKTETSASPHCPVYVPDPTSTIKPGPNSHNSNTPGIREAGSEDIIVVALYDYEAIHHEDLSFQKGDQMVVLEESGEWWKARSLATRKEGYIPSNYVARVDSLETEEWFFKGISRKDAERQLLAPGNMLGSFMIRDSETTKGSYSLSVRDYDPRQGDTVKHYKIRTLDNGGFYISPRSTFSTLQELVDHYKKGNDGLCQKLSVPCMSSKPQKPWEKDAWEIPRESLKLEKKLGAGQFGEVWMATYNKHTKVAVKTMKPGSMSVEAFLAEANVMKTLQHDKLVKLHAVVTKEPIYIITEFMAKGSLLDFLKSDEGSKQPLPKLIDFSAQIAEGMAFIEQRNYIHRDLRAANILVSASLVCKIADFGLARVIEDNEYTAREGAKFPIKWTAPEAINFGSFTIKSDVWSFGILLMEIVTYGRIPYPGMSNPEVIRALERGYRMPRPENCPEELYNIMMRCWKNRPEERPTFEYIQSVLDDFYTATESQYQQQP
Runt-CBFb FRET – inhibitors of RUNX1 Runt–CBFb binding, primary screen, biochemical, FRET, Cerulean-Runt, Venus-CBFb, uHTS. Runt-related transcription factor 1 (Homo sapiens) + Core-binding factor subunit beta …. Cerulean-Runt/Venus-CBFb FRET ratio 530/480, 1 h. 220,000 tested, 0.46% active. inhibition, % at 20 µM;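 active = inhibition over about 50% at 20 µM in the single-dose screen, limit read from the data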;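 also: 0% = DMSO wells and 100% = excess unlabeled CBFb competitor control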
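test system = Cerulean-Runt domain fusion protein, energy donor | probe or stimulus = Venus-CBFb binding partner, 100 nM | incubation = two 1 h room-temperature incubations shielded from light | detection = fluorescence energy transfer, 422 nm excitation, 530/480 nm emission | measure = loss of energy transfer signal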
CaV13 FRET inh – Primary screen for inhibitors of IQ motif and Ca2+-dependent inactivation inhibitor domain binding in CACNA1D, Förster resonance energy transfer in living cells, … | HEK cells, CFP/YFP FRET ICDI-IQ, plate reader, 10 min; percent FRET-ratio fall versus neutral wells | inhibition, % at 12.3 µM | 340,000 tested, 0.098% active;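 active = mean replicate inhibition of at least 30% and at least 1% of replicates passing that level; inconclusive = only one of the two criteria is met; inactive = neither criterion is met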;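 also: 0% = median of the neutral control wells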
RanGTP-Impb inh – inhibitors of RanGTP-importin-beta interaction, primary screen, biochemical, FRET, CFP-Ran, YFP-importin-beta, homogeneous; AID 2216, 2009; cell-free CFP-Ran/YFP-importin-beta FRET ratio; Ran GTPase (GTP-bound) - importin-beta complex; inhibition, % (no concentration beside the values); 300,000 tested, 1.1% active;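 active = more than half of the replicate wells show a fall in the fluorescence ratio signal beyond about 16%, limit read from the data, passing the limit was not always enough; inconclusive = exactly half of the replicate wells pass the set limit; inactive = fewer than half of replicates pass the limit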;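 also: 0% = DMSO wells and 100% = Ran loaded with GDP instead of GTP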
YIC counter – YIC intramolecular FRET probe signal interference, dose response, counter-screen for RanGTP-importin-beta inhibitor project, biochemical, fluorescence FRET; Purified YIC probe, intramolecular FRET ratio YFP/CFP; shares compounds with RanGTP-Impb inh; 1,000 tested, 40% active; IC50, µM; AID 435026, 2010;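 active = fitted half-maximal inhibitory concentration no more than tenfold above the top dose tested; inconclusive = flat fit with 30 to 70% activity, or poor fit; inactive = half-maximal concentration beyond tenfold above the top dose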
Hck-Nef confirm – retest of Hck:Nef kinase inhibitor hits, confirmation, biochemical, Z-Lyte FRET, 384-well, p-Tyr peptide counterscreen. shares compounds with Hck-Nef inh. Recombinant Hck-YEEI:Nef, Z-Lyte FRET kinase assay. calls only at 10 µM. 1,300 tested, 28% active. AID 463188, 2010;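 active = average inhibition of at least 50%, with Z-scores no higher than 3 in both the phospho-tyrosine peptide and fluorescence counterscreens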
* = called active by the depositor; i = inactive; ? = inconclusive; / = no result given; + = active, no number.

SMILES	Runt-SMMHC FRET	Hck-Nef inh	Runt-CBFb FRET	CaV13 FRET inh	RanGTP-Impb inh	YIC counter	others
Cc1cccc(Oc2nc(-c3cccc([N+](=O)[O-])c3)nc3ccccc23)c1C	2	-1	2	-4	21*	>50
CNC(=O)c1c(NC(=O)c2cc(-c3cc(C)c(C)cc3O)n[nH]2)sc2c1CCCC2	-26	41	-14	/	1	/
CCn1c(SCC(=O)Nc2ccc(N(C)C)cc2)nnc1-c1ccco1	/	/	/	-7	0	/
CCOc1ccc(-n2c(N)c(C(=O)NCc3ccco3)c3nc4ccccc4nc32)cc1	86*	53*	35	/	25*	21*	Hck-Nef confirm=i
Cc1ccc(NS(=O)(=O)c2ccc(/C=C/C(=O)O)cc2)cc1Cl	1	23	0	-18	-5	/
Cc1ccc2nc(SCC(=O)NCc3ccc(F)cc3)nc(=O)n2c1	/	/	/	-4	0	/
NC(=O)c1ccccc1OCC(=O)NS(=O)(=O)c1ccc(Cl)cc1	2	4	0	-9	2	/
O=C(NCCNC(=O)c1ccccc1)c1ccccc1	0	22	1	0	?	/
CCC(C)C(NC(=O)c1ccccc1NC(=O)c1ccc(OC)cc1)C(=O)NCc1ccco1 (centres undefined)	-2	69*	-1	/	2	/	Hck-Nef confirm=+
Cc1c(N=Cc2c(O)n(Cc3ccco3)c(=O)c3ccccc23)c(=O)n(-c2ccccc2)n1C	-104	14	-65	-13	22*	23*
O=C(COc1ccc(F)cc1)NCCNC(=O)COc1ccc(F)cc1	/	/	/	-2	/	/
NC(=S)N/N=C/c1coc2ccc(Cl)cc2c1=O	0	66*	1	3	0	/	Hck-Nef confirm=+
Cc1ccc(C)c(C(=O)COC(=O)CCN2C(=O)C3C4CCC(C4)C3C2=O)c1 (centres undefined)	/	/	/	-3	?	/
Cc1ccc(-c2csc(Nc3ccc(C(=O)O)cc3)[n+]2Cc2ccccc2)cc1	-16	85*	-6	1	6	/	Hck-Nef confirm=+
CN(C)S(=O)(=O)c1ccc(C(=O)OCC2COC(C)(C)O2)cc1 (centres undefined)	/	/	/	-4	1	/
Cc1ccc2c(CN3CC(C)CC(C)C3)cc(=O)oc2c1 (centres undefined)	/	/	/	-3	-4	/
CC(=O)OCC1=C(C(=O)O)N2C(=O)C(NC(=O)CCn3nc(C(F)(F)F)c(Br)c3C3CC3)C2SC1 (centres undefined)	1	60*	2	-1	4	/	Hck-Nef confirm=i
COc1ccc(N2CCN(CCCNC(=O)Cn3c(=O)c4cccn4c4cccnc43)CC2)cc1	/	/	/	-15	-1	/
CCCOC(=O)CSC1=C(C#N)C(c2ccccc2OC)C(C#N)C(=O)N1 (centres undefined)	1	9	3	-1	26*	>50
Cc1ccc(C(=O)Nc2nnc(SCC(=O)N3CCCc4ccccc43)s2)cc1	1	2	1	-2	39*	>50
Cc1cc(C(=O)COC(=O)c2cc(O)c3ccccc3c2O)c(C)n1CC1CCCO1 (centres undefined)	-30	93*	4	/	/	/	Hck-Nef confirm=i
COc1ccc(-c2nn(-c3ccccc3)cc2C2CC(c3cccs3)=NN2C(=O)CCC(=O)O)cc1 (centres undefined)	-2	24	2	-6	3	/
CCCCN1C(=O)C(=O)N(CC(=O)Nc2cc(Cl)ccc2OC)C1=O	/	/	/	-5	/	/
CC1CCN(S(=O)(=O)c2nnc(NC(=O)c3cccc(Cl)c3)s2)CC1	/	/	/	-5	0	/
COCCCN1C(=O)C(CC(=O)NCc2cccc3ccccc23)CC(C(=O)N(C)C)=C1C (centres undefined)	/	/	/	-9	/	/
SMILES	Runt-SMMHC FRET	Hck-Nef inh	Runt-CBFb FRET	CaV13 FRET inh	RanGTP-Impb inh	YIC counter	others
COc1ccc(CCn2c(SCC(=O)Nc3cc(C)on3)nc3ccccc3c2=O)cc1OC	6	8	2	-4	-1	/
Cc1[nH][nH]c(=O)c1C(c1c(C)[nH][nH]c1=O)c1cn(Cc2cccc3ccccc23)c2ccccc12	-6	0	-1	-5	/	/
N#Cc1ccccc1NC(=O)C1CC(=O)N(c2ccc3c4c(cccc24)CC3)C1 (centres undefined)	2	3	-1	-3	22*	>50
Cc1cc(F)ccc1NS(=O)(=O)c1c(C(=O)N2CCOCC2)c(C)n(C)c1C	/	/	/	-14	3	/
COCCN1C=C(C(=O)OC)C(c2ccccc2C(F)(F)F)C(C(=O)OC)=C1	82*	65*	122*	/	56*	/
NC(=O)N/N=C/c1ccccc1OC(=O)c1cc2ccccc2oc1=O	/	/	/	-6	18*	>50
Cc1nnc(NC(=O)c2c(-c3ccccc3)noc2C)s1	-4	2	0	-7	2	/
Cc1nc2ccc(NC(=O)N3CCCCC3)cc2nc1C	-22	4	-7	/	-15	/
CCCc1cc(=O)oc2c(CN3CCCC3)c(O)c(Cl)cc12	160*	116*	98*	-3	62*	27*	Hck-Nef confirm=i
CC(C)c1ccc(S(=O)(=O)N2CCN(C(=O)Cc3ccsc3)CC2)cc1	/	/	/	-5	7	/
Cc1ccc(-c2nc3cc(N)ccc3o2)cc1	-5	0	-2	-4	21*	>50
CN(CC(=O)N1CCc2ccccc2C1)c1ccccc1	/	/	/	-4	0	/
COc1ccc(C2c3c(ncn(Cc4ccco4)c3=N)Oc3ccc4ccccc4c32)cc1 (centres undefined)	0	4	1	-3	71*	>50
O=C(NCC1CCN(Cc2ccccc2Cl)CC1)Nc1ccccc1F	/	/	/	-4	17*	>50
C=CCn1c(SCC(=O)Nc2cccc(S(=O)(=O)N(C)c3ccccc3)c2)nnc1C1CC1	/	/	/	-6	-3	/
CC1(C)CC(=O)C=C(Nc2ccccc2O)C1	0	3	0	-5	16*	>50
Cc1ccc2occ(/C=N/NC(=O)[C@@H](N)Cc3ccccc3)c(=O)c2c1	1	80*	0	-1	-3	/	Hck-Nef confirm=+
CCOC(=O)c1ccc(-c2ccc3c(=O)c4ccccc4n(C)c3c2)cc1F	/	/	/	-1	44*	1.3*
